# Measured values from ChEMBL document CHEMBL1126263, “Development of high-affinity 5-HT3 receptor antagonists. 2. Two novel tricyclic benzamides” (J Med Chem, 1992).
# Experiments:
# Type in all cases: functional
# [1] = test system: Mustela putorius furo; assay: Antiemetic potency was tested against cisplatin-induced emetic latency period in ferret after oral administration
# In short: (§1)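 Ferret cisplatin-emesis model, iv or po pretreatment 30 or 60 min before cisplatin. Emetic latency read-out given as ED100, the dose raising emetic latency 100% over the control period. Based on 3–10 animals per dose, at least three per compound.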
# [2] = test system: Mustela putorius furo; assay: Antiemetic potency was tested against cisplatin-induced emetic episodes in ferret after oral administration
# In short: (§2)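 Ferret cisplatin-emesis model. Drug given iv or po, 30 or 60 min before cisplatin. Emetic episodes counted and ED50 derived from 3–10 animals per dose, at least three per compound. Control emetic episode means were reported.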
# [3] = test system: Mustela putorius furo; assay: The compound was evaluated for the percentage reduction in the emetic episodes against cisplatin induced emesis in ferret (intravenous administration)
# In short: (§3)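 Ferrets receive the test agent iv as a pretreatment before the cisplatin challenge; the table footnotes give 30 min and 60 min pretreatment times. Each dose uses 3–10 animals, with at least three doses per agent.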
# [4] = test system: Mustela putorius furo; assay: The compound was evaluated for the percentage increase in the emetic latency period to first emetic episode against cisplatin induced emesis in ferret (intravenous administration); in short: as §3
# [5] = test system: Mustela putorius furo; assay: Ratio of number of animals protected to the number of tested against cisplatin-induced emesis in ferret upon intravenous administration; 0/3; in short: as §3
# [6] = test system: Mustela putorius furo; assay: Ratio of number of animals protected to the number of tested against cisplatin-induced emesis in ferret upon intravenous administration; 0/5; in short: as §3
# [7] = test system: Mustela putorius furo; assay: The compound was evaluated for the percentage reduction in the emetic episodes against cisplatin-induced emesis in ferret (intravenous administration); in short: as §3
# [8] = test system: Mustela putorius furo; assay: Antiemetic potency against cisplatin-induced emetic episodes in ferret after intravenous administration; in short: as §2
# [9] = test system: Mustela putorius furo; assay: Antiemetic potency against cisplatin-induced emetic latency period in ferret after intravenous administration; in short: as §1
# [10] = test system: Mustela putorius furo; assay: The compound was evaluated for the percentage increase in the emetic latency period against cisplatin-induced emesis in ferret (oral administration)
# In short: (§4)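 Ferrets dosed orally in 0.5% methylcellulose vehicle 60 min before cisplatin and observed for 240 min. Scored for complete protection (protected/tested), mean % reduction in emetic episodes and mean % increase in emetic latency. Non-vomiting animals were assigned 240 min latency. Significance versus vehicle group at p<0.05 or p<0.01.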
# [11] = test system: Mustela putorius furo; assay: Ratio of number of animals protected to the number of tested against cisplatin-induced emesis in ferret upon intravenous administration; 0/4; in short: as §3
# [12] = test system: Mustela putorius furo; assay: Ratio of number of animals protected to the number of tested against cisplatin-induced emesis in ferret upon intravenous administration; 2/4; in short: as §3
# [13] = test system: Mustela putorius furo; assay: Compound was evaluated for Percent protected by giving RG 12915 (0.1 mg/kg) 60 min prior to cisplatin (orally) in ferret; in short: as §4
# [14] = test system: Mustela putorius furo; assay: Mean percent increase in emetic episode evaluated by giving RG 12915 (1.0 mg/kg) 60 min prior to cisplatin (orally) in ferret; in short: as §4
# [15] = test system: Mustela putorius furo; assay: Compound was evaluated for Percent protected by giving RG 12915 (0.003 mg/kg) 60 min prior to cisplatin (orally) in ferret; in short: as §4
# [16] = test system: Mustela putorius furo; assay: Mean percent reduction in emetic episode evaluated by giving RG 12915 (0.003 mg/kg) 60 min prior to cisplatin (orally) in ferret; in short: as §4
# [17] = test system: Mustela putorius furo; assay: Mean percent increase in emetic episode evaluated by giving RG 12915 (0.003 mg/kg) 60 min prior to cisplatin (orally) in ferret; in short: as §4
# [18] = test system: Mustela putorius furo; assay: Mean percent reduction in emetic episode evaluated by giving RG 12915 (1.0 mg/kg) 60 min prior to cisplatin (orally) in ferret; in short: as §4
# [19] = test system: Mustela putorius furo; assay: Compound was evaluated for Percent protected by giving 0.5% methylcellulose 60 min prior to cisplatin (orally) in ferret; in short: as §4
# [20] = test system: Mustela putorius furo; assay: Mean percent reduction in emetic episode evaluated by giving RG 12915 (0.03 mg/kg) 60 min prior to cisplatin (orally) in ferret; in short: as §4
# [21] = test system: Mustela putorius furo; assay: Ratio of no. of protected and no. of tested evaluated by giving RG 12915 (0.010 mg/kg) 60 min prior to cisplatin (orally) in ferret; 5/12; in short: as §4
# [22] = test system: Mustela putorius furo; assay: Ratio of no. of protected and no. of tested evaluated by giving 0.5% methylcellulose 60 min prior to cisplatin (orally) in ferret; 0/22; in short: as §4
# [23] = test system: Mustela putorius furo; assay: Ratio of no. of protected and no. of tested evaluated by giving RG 12915 (1.0 mg/kg) 60 min prior to cisplatin (orally) in ferret; 7/10; in short: as §4
# [24] = test system: Mustela putorius furo; assay: Compound was evaluated for Percent protected by giving RG 12915 (0.010 mg/kg) 60 min prior to cisplatin (orally) in ferret; in short: as §4
# [25] = test system: Mustela putorius furo; assay: Mean percent reduction in emetic episode evaluated by giving RG 12915 (0.1 mg/kg) 60 min prior to cisplatin (orally) in ferret; in short: as §4
# [26] = test system: Mustela putorius furo; assay: Mean percent reduction in emetic episode evaluated by giving RG 12915 (0.010 mg/kg) 60 min prior to cisplatin (orally) in ferret; in short: as §4
# [27] = test system: Mustela putorius furo; assay: Ratio of no. of protected and no. of tested evaluated by giving RG 12915 (0.003 mg/kg) 60 min prior to cisplatin (orally) in ferret; 1/4; in short: as §4
# [28] = test system: Mustela putorius furo; assay: Mean percent increase in emetic episode evaluated by giving RG 12915 (0.010 mg/kg) 60 min prior to cisplatin (orally) in ferret; in short: as §4
# [29] = test system: Mustela putorius furo; assay: Ratio of no. of protected and no. of tested evaluated by giving RG 12915 (0.03 mg/kg) 60 min prior to cisplatin (orally) in ferret; 4/4; in short: as §4
# [30] = test system: Mustela putorius furo; assay: Compound was evaluated for Percent protected by giving RG 12915 (1.0 mg/kg) 60 min prior to cisplatin (orally) in ferret; in short: as §4
# [31] = test system: Mustela putorius furo; assay: Mean percent increase in emetic episode evaluated by giving RG 12915 (0.03 mg/kg) 60 min prior to cisplatin (orally) in ferret; in short: as §4
# [32] = test system: Mustela putorius furo; assay: Ratio of no. of protected and no. of tested evaluated by giving RG 12915 (0.1 mg/kg) 60 min prior to cisplatin (orally) in ferret; 6/6; in short: as §4
# [33] = test system: Mustela putorius furo; assay: Mean percent increase in emetic episode evaluated by giving RG 12915 (0.1 mg/kg) 60 min prior to cisplatin (orally) in ferret; in short: as §4
# [34] = test system: Mustela putorius furo; assay: Compound was evaluated for Percent protected by giving RG 12915 (0.03 mg/kg) 60 min prior to cisplatin (orally) in ferret; in short: as §4
# [35] = test system: Mustela putorius furo; assay: The compound was evaluated for the percentage increase in the emetic latency period to first emetic episode against cisplatin-induced emesis in ferret (intravenous administration); in short: as §3
smiles,measurement,setting,value
O=C(N[C@H]1CN2CCC1CC2)c1cc(Cl)cc2c1O[C@H]1CCC[C@H]2C1,ED100,[1],>1 mg/kg
same,ED50,[2],> 1 mg/kg
CN1CCCC1CCNC(=O)c1cc(Cl)cc2c1OC1CCCCC21 (stereo not drawn),Reduction,[3],-38.1%
same,Increase,[4],-0.9%
same,Ratio,[5],0
CCN(CC)CCNC(=O)c1cc(Cl)cc2c1OC1CCCCC21 (stereo not drawn),Ratio,[6],0
same,Reduction,[7],2.2%
same,Increase,[4],6.5%
O=C(N[C@H]1CN2CCC1CC2)c1cc(Cl)cc2c1O[C@H]1CCC[C@@H]2C1,ED100,[1],0.408 mg/kg
same,ED50,[2],0.085 mg/kg
O=C(NC1CN2CCC1CC2)c1cc(Cl)cc2c1OC1CCCCC21 (stereo not drawn),ED50,[8],0.006 mg/kg
same,ED100,[9],0.011 mg/kg
same,ED100,[10],0.011 mg/kg
same,ED50,[2],0.005 mg/kg
O=C(NC1CN2CCC1CC2)c1cc(Cl)cc2c1OC1CCCC2C1 (stereo not drawn),ED100,[1],0.022 mg/kg
same,ED50,[2],0.079 mg/kg
O=C(NCCc1c[nH]cn1)c1cc(Cl)cc2c1OC1CCCCC21 (stereo not drawn),Reduction,[3],44.4%
same,Ratio,[11],0
same,Increase,[4],27.6%
O=C(NCCN1CCOCC1)c1cc(Cl)cc2c1OC1CCCCC21 (stereo not drawn),Reduction,[3],48.9%
same,Ratio,[12],2
same,Increase,[4],110.9%
O=C(N[C@@H]1CN2CCC1CC2)c1cc(Cl)cc2c1O[C@@H]1CCCC[C@H]21,ED100,[1],0.258 mg/kg
same,ED50,[2],0.041 mg/kg
O=C(N[C@@H]1CN2CCC1CC2)c1cc(Cl)cc2c1O[C@H]1CCC[C@@H]2C1,ED50,[8],0.009 mg/kg
same,ED100,[9],0.006 mg/kg
same,ED100,[1],0.01 mg/kg
same,ED50,[2],0.007 mg/kg
O=C(N[C@@H]1CN2CCC1CC2)c1cc(Cl)cc2c1O[C@@H]1CCC[C@H]2C1,ED100,[1],0.29 mg/kg
same,ED50,[2],0.061 mg/kg
O=C(NC1CN2CCC1CC2)c1cc(Cl)cc2c3c(oc12)CCCC3 (stereo not drawn),ED100,[1],0.272 mg/kg
same,ED50,[2],0.033 mg/kg
O=C(N[C@H]1CN2CCC1CC2)c1cc(Cl)cc2c1O[C@@H]1CCCC[C@H]21,ED100,[1],>3 mg/kg
same,ED50,[2],0.084 mg/kg
O=C(N[C@H]1CN2CCC1CC2)c1cc(Cl)cc2c1O[C@H]1CCCC[C@@H]21,ED100,[1],0.107 mg/kg
same,ED50,[2],0.056 mg/kg
O=C(N[C@@H]1CN2CCC1CC2)c1cc(Cl)cc2c1O[C@H]1CCCC[C@@H]21,Protected,[13],100%
same,Increase,[14],171%
same,Protected,[15],25%
same,Reduction,[16],24%
same,Increase,[17],53%
same,Reduction,[18],90%
same,Protected,[19],0%
same,Reduction,[20],100%
same,Ratio,[21],5
same,Ratio,[22],0
same,ED50,[8],0.004 mg/kg
same,Ratio,[23],7
same,Protected,[24],42%
same,ED100,[9],0.007 mg/kg
same,Reduction,[25],100%
same,Reduction,[26],57%
same,Ratio,[27],1
same,Increase,[28],105%
same,ED100,[10],0.005 mg/kg
same,Ratio,[29],4
same,Protected,[30],70%
same,Increase,[31],195%
same,Ratio,[32],6
same,Increase,[33],195%
same,Protected,[34],100%
same,ED50,[2],0.004 mg/kg
Cn1cccc1CCNC(=O)c1cc(Cl)cc2c1OC1CCCCC21 (stereo not drawn),Increase,[35],1%
same,Reduction,[3],51.7%
same,Ratio,[11],0
CN1C2CCCC1CC(NC(=O)c1nn(C)c3ccccc13)C2 (stereo not drawn) [GRANISETRON],ED100,[9],0.082 mg/kg
same,ED100,[1],0.117 mg/kg
CCN(CC)CCNC(=O)c1cc(Cl)c(N)cc1OC [METOCLOPRAMIDE],ED100,[9],2.1 mg/kg
same,ED100,[1],>5 mg/kg
Cc1nccn1CC1CCc2c(c3ccccc3n2C)C1=O (stereo not drawn) [ONDANSETRON],ED50,[8],0.008 mg/kg
same,ED100,[9],0.015 mg/kg
same,ED100,[1],0.031 mg/kg
same,ED50,[2],0.28 mg/kg
